Consider one molecule from PubChem BioAssay AID463093 (The Scripps Research Institute Molecular Screening Center, 2010).

Calls of active or inactive are those of the source.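 Rule for the calls: active = compound blocking at least 90% of GSTO1 probe labeling in gels, or giving a GSTO1 band over fivefold background; inactive = the rest.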 Where only a bound is given, the exact number is not on record here.

The term inhibition denotes the relative decrease from the control value, in per cent.

The assay has as its target Glutathione S-transferase omega-1 (Homo sapiens) (UniProt P78417). Kind of assay: GSTO1 target engagement in intact cells, late-stage follow-up, mechanism study for GSTO1 inhibitor project, cell-based, MDA-MB-435, competitive ABPP, click chemistry, fluorescence (AID 463093). Particulars: MDA-MB-435 in situ competitive ABPP, gel fluorescence; for fold labeling / inhibition: stronger effect = higher value; for inhibition: in situ competitive ABPP. Summed up:
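System – MDA-MB-435 cells, in situ treatment · Amount – soluble proteome adjusted to 1 mg/mL protein · Dosing – three compound doses on cells at 1, 0.5 and 0.25 µM · Schedule – cells 1 h 37 °C, click 1 h 25 °C · Signal – in-gel fluorescence scanning after SDS-PAGE separation · Controls – blank gel background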

Sequence of Glutathione S-transferase omega-1 (Homo sapiens) (P78417 whole entry, looked up): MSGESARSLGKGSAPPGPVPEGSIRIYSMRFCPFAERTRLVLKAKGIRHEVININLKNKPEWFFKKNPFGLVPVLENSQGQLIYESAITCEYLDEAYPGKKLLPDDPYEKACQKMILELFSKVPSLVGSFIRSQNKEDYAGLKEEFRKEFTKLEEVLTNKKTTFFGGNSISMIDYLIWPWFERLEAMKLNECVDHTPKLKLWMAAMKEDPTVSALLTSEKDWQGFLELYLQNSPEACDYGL

As to `C#CCN(CCCN(C(=O)CCl)c1ccc([N+](=O)[O-])cc1)C(=O)C(F)(F)F`, where the note is “direct ABPP, click chemistry”, the outcome was active. Besides, the fold labeling runs as follows: (direct ABPP, click chemistry, click labeling 0.25 uM, at 0.25 µM) greater than 5; (direct ABPP, click chemistry, click labeling 0.5 uM, at 0.5 µM) greater than 5; (direct ABPP, click chemistry, click labeling fold over background 1 uM, at 1 µM) greater than 5. The inhibition by setting is: (at 1 µM) 100%; (inhibition, at 0.25 µM) 99%; (inhibition, at 0.5 µM) 100%.
